In publication PMC8099043 (Pharmacology Research & Perspectives, 2021):
Read-outs that look alike come from different tables or passages of the source. One block for each compound: values may come before it.

Key:
[1] = pre-treatment of rats with naringenin for 2 weeks vs control; cited from earlier work
[2] = tested on: rat liver microsomes (RLMs); experiment: Michaelis–Menten kinetics of rivaroxaban metabolism in RLMs; type: in vitro ADME, Sprague–Dawley rat
Summary of the method: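 Rat liver microsomes (1 mg/ml, 100 mM potassium phosphate, pH 7.4) were incubated with substrate over nine levels spanning 1–200 μM. Preincubation was 5 min at 37 °C, then 1 mM NADPH (final) started a 30 min reaction. It was stopped with acetonitrile plus diazepam IS, centrifuged, and the supernatant was run on UPLC‑MS/MS (positive ESI, MRM). Km came from a Michaelis–Menten fit; mean ± SD, n = 3.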

[3] = type: in vivo, Sprague–Dawley rat
[4] = cited from earlier work
[5] = with ticagrelor, rats; cited from earlier work
[6] = tested on: rivaroxaban metabolism in rat liver microsomes (RLMs); experiment: Inhibition of rivaroxaban metabolism by naringenin in rat liver microsomes; type: in vitro ADME, Sprague–Dawley rat; details: RLMs, Lineweaver-Burk plot
Summary of the method: (§1)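 Flavonoid test compound and substrate were incubated with rat liver microsomes (1 mg/ml) in 100 mM potassium phosphate, pH 7.4. After 5 min preincubation at 37 °C, 1 mM NADPH (final) started the reaction, which ran 30 min. It was quenched with acetonitrile plus diazepam IS, centrifuged and analysed by UPLC‑MS/MS. IC50 used 10 μM substrate with test compound at 1–100 μM.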

[7] = tested on: rivaroxaban metabolism in rat liver microsomes; experiment: as above; type: in vitro ADME, Sprague–Dawley rat; details: Sprague-Dawley, rat, rat liver microsomes, pH 7.4, probe rivaroxaban (10 μM)
Summary of the method: as §1

[8] = Control group: rivaroxaban 10 mg/kg oral gavage only, rats, n = 6
[9] = pretreatment of rat with naringenin for 14 days
[10] = 10 mg rivaroxaban in combination with 200 mg ketoconazole once daily
[11] = co-administration with rifampicin
[12] = single-dose rivaroxaban co-administrated with ritonavir

Structure (SMILES): C[C@@H]1CCN(C(=O)CC#N)C[C@@H]1N(C)c1ncnc2[nH]ccc12 [tofacitinib]
increase of AUC of tofacitinib [1]: 1.76 fold

Km ([2]; read-out: Km of rivaroxaban metabolism, rivaroxaban 1-200 μM): 18.4 µM | AUC(0–t) ([3]; Control group: rivaroxaban 10 mg/kg oral gavage only, rats (abstract)): 2406.28 ± 519.69 µg/h/L | AUC(0–t) [3, 8]: 2406.28 ± 519.69 µg/h/L | AUC(0–∞) [3, 8]: 2438.52 ± 529.29 ng/mL/h | AUC(0–t) ([3]; Experimental group: naringenin 10 mg/kg/day for 2 weeks, then rivaroxaban 10 mg/kg oral, rats (abstract)): 4005.04 ± 1172.76 µg/h/L | Tmax ([3]; male, Sprague-Dawley, rat, plasma, po, 10 mg/kg): 3.4 ± 0.548 h | increase of AUC of rivaroxaban, experimental group vs control [3, 9]: 1.7 times | increase of Cmax of rivaroxaban, experimental group vs control [3, 9]: 1.6 times
Structure (SMILES): O=C(NC[C@H]1CN(c2ccc(N3CCOCC3=O)cc2)C(=O)O1)c1ccc(Cl)s1 [rivaroxaban]
Vmax of rivaroxaban metabolism ([2]; rivaroxaban 1-200 μM): 4.35 pmol/min/mg | increase of AUC of rivaroxaban [4, 10]: 82% | increase of Cmax of rivaroxaban [4, 10]: 53% | reduction of body clearance rate of rivaroxaban [4, 10]: 45% | decrease of AUC of rivaroxaban [4, 11]: 50% | decrease of Cmax of rivaroxaban [4, 11]: 22% | increase of AUC of rivaroxaban [4, 12]: 150% | increase of Cmax of rivaroxaban [4, 12]: 60% | increase of AUC of rivaroxaban [5]: more than twice | increase of Cmax of rivaroxaban [5]: more than twice

Ki ([6]; rivaroxaban 5-40 μM, naringenin 0-80 μM): 54.9 µM | IC50 at 30 min [7]: 38.9 µM
Structure (SMILES): O=C1C[C@@H](c2ccc(O)cc2)Oc2cc(O)cc(O)c21 [naringenin]
inhibition type [6]: mixed inhibition
